Assay outcomes as filed in PubChem.
A selection: hits, their analogues and other compounds. The true share with any hit is near 1.7%.
DNMT1 block: human DNMT1 methyltransferase inhibitors, primary screen, biochemical, molecular beacon, fluorescence, HinP1I cleavage, uHTS; inhibition (reported as % activation of signal), % at 10 µM; actives 0.83% (n = 360,000); AID 588458, 2011; in the data active means inhibition above about 50%
STEP inh: STEP phosphatase inhibitors, primary screen, biochemical, fluorescence intensity, uHTS; Tyrosine-protein phosphatase non-receptor type 5 (Homo sapiens), P54829; recombinant STEP, OMFP fluorogenic substrate; inhibition, % at 20 µM; actives 0.25% (n = 360,000); AID 588621, 2011;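 active means inhibition at 20 µM, scaled per plate between control wells, above about 37%, limit read from the data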
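material = STEP tyrosine phosphatase | reagent = fluorogenic phosphatase substrate OMFP at 25 µM final | doses = single compound dose of 20 µM, 1% DMSO final | schedule = 20 min reaction, room temperature, in the dark | measured by = fluorescence, 480/540 nm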
SUMO1 PPI mod: modulators of SUMO1 protein-protein interactions, primary screen, biochemical, uHTS | SUMO1 binding to a labelled peptide, TR-FRET, 1 h | inhibition, % at 20 µM | AID 602429, 2012 | actives 0.33% (n = 360,000) | Small ubiquitin-related modifier 1 (Homo sapiens), P63165; in the data active means inhibition above about 37%
Target sequence (P63165 whole entry, looked up): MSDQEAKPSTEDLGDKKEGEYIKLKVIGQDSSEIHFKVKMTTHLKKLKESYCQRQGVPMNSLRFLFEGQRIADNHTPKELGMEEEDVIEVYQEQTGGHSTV
Scp1 inh: Scp-1 phosphatase inhibitors, primary screen, biochemical, colorimetric, uHTS. Carboxy-terminal domain RNA polymerase II polypeptide A small phosphatase 1 (Homo …. inhibition, % at 20 µM. actives 0.88% (n = 340,000). AID 493091, 2011. Recombinant Scp1, phosphopeptide, malachite green phosphate absorbance;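 active means inhibition above about 50% at 20 µM, limit read from the data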
Target sequence (Q9GZU7 76-261 limits assumed): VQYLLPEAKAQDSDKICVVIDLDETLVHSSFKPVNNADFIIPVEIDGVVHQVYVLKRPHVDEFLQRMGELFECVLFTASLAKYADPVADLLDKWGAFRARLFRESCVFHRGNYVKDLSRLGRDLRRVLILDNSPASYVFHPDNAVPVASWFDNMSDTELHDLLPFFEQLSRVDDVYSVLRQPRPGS
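Test system: SCP-1 catalytic domain; Buffer or medium: Acidic Tris acetate buffer with magnesium and detergent; Also added: Phosphorylated 17-residue peptide substrate; Compound: single 20 µM dose, 1% DMSO; Schedule: enzyme reaction 45 min at room temperature, colour 5 min, stabilisation 30 min; Signal: Phosphate-binding colour reagent, absorbance read at 630 nm.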
LMPTP block: LMPTP phosphatase inhibitors, primary screen, biochemical, fluorescence intensity, uHTS; Low molecular weight phosphotyrosine protein phosphatase (Homo sapiens), P24666; recombinant LMPTP-A, OMFP fluorogenic substrate; inhibition, % at 20 µM; actives 0.22% (n = 360,000);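 active means compounds that cut the enzyme signal by at least half of the control window in the single-dose screen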
Target sequence (P24666 whole entry, looked up): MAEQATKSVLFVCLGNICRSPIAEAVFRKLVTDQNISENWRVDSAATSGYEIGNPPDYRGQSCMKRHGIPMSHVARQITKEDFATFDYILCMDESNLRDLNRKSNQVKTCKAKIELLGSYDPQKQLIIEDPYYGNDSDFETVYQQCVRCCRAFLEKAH
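Assay system: LMPTP-A, protein tyrosine phosphatase of low molecular weight / Medium: pH 6.0 Bis-Tris buffer with DTT and Triton X-100 / Schedule: 50 min enzyme reaction at room temperature, protected from light / Measured by: endpoint fluorescence intensity from OMFP dephosphorylation / Read-out basis: % inhibition relative to no-enzyme and uninhibited control wells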
Beacon interf DR: spectral interference with molecular beacon fluorescence, dose response, artefact control for DNMT1 inhibitor project, biochemical, fluorescent molecular beacon; shares compounds with DNMT1 block; spectral interference counter-screen; IC50, µM; 200 tested, under 10 active; AID 602382, 2012
DNMT1 confirm: DNMT1 methyltransferase inhibitor retest, confirmation, biochemical, molecular beacon, fluorescence, single concentration; DNMT1 molecular beacon HinP1I cleavage; shares compounds with DNMT1 block; inhibition, % at 10 µM; actives 8% (n = 2,300);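 active means average inhibition of at least 30% in the single-concentration confirmation test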
Beacon interf: beacon fluorescence artifact counter-screen | shares compounds with DNMT1 block | DNMT1 molecular beacon spectral interference counterscreen, fluorescence 485/520 | activation (fluorescence interference), % at 10 µM | actives 1% (n = 2,300) | AID 602387;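 active means activation of at least 30% at 10 µM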;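 further: DNMT1 catalytic domain with a HinP1I cleavage step and a FAM/dabcyl DNA beacon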
STEP conf: STEP phosphatase inhibitor hit confirmation, biochemical, fluorescence intensity, single concentration | actives 32% (n = 520) | shares compounds with STEP inh | recombinant STEP, OMFP fluorogenic substrate | inhibition, % at 20 µM
Large screens that a line does not name were inactive (follow-up assays come after a bar, where shown). Unless noted, how the calls were made is not given here.

COc1ccc(C2(c3ccc(OC)cc3)NC(=O)N(CC(=O)NCC(C)c3ccccc3)C2=O)cc1 (stereo unspecified)	none
O=C(N/N=C/c1ccc(Br)s1)c1ccc([N+](=O)[O-])cc1	DNMT1 block 78.9, STEP inh 69.0, LMPTP block 80.2 | DNMT1 confirm inactive | Beacon interf inactive | STEP conf inactive
COCCNS(=O)(=O)c1cc(-c2nn(C)c(=O)c3ccccc23)ccc1C	none
CC(C)NC(=O)C1(C)CCN1C(=O)c1ccc2c(c1)OCO2 (stereo unspecified)	none (no result: Scp1 inh)
Cc1cccc(C(=O)Nc2ccc(N3CCN(c4ccc(C(F)(F)F)cn4)CC3)nc2)c1	DNMT1 block 70.3, STEP inh 76.6 | DNMT1 confirm inactive | Beacon interf inactive | STEP conf inactive
O=C(CSc1ccsc1[N+](=O)[O-])NCc1ccccc1	none
C[C@H](NC(=O)c1ncn2c1c(=O)[nH]c1ccc(Br)cc12)c1ccccc1	DNMT1 block 89.5, STEP inh 53.5, LMPTP block 55.7 (no result: Scp1 inh) | DNMT1 confirm inactive | Beacon interf inactive | STEP conf inactive
Cn1ncc(Cl)c1C(=O)Nc1cccc(Cl)c1	none
Cc1csc(NC(=O)c2cccs2)n1	none
COc1ccc(Nc2nc(=O)c3cc([N+](=O)[O-])ccc3s2)cc1	DNMT1 block 64.8, STEP inh 42.6, LMPTP block 80.0 | DNMT1 confirm inactive | Beacon interf inactive | STEP conf inactive
COC[C@@H]1CCCN1c1ccc2c(c1)O[C@H](COCc1ccccc1)CN([C@@H](C)c1ccccc1)S2(=O)=O	none (no result: DNMT1 block, STEP inh, Scp1 inh)
O=C(CSc1nc2ccccc2c(=O)n1-c1ccc(F)cc1F)NC1CCS(=O)(=O)C1 (stereo unspecified)	none (no result: Scp1 inh)
O=C(/C=C/c1ccccc1Cl)N1CCN(c2ncccn2)CC1	STEP inh 68 | STEP conf inactive
O=C(CCC(=O)N1CCN(c2ccccc2F)CC1)c1ccc(Cl)s1	none
O=C(N/N=C/c1ccccn1)c1cc(-c2ccc(Cl)s2)[nH]n1	STEP inh 42 | STEP conf inactive
CN1CCN(C(=O)/C=C/c2ccc3c(c2)OCO3)CC1	STEP inh 57 | STEP conf inactive
O=c1cc(-c2ccccc2)nc2nc(-c3ccco3)[nH]n12	DNMT1 block 103.7, STEP inh 86.3, SUMO1 PPI mod 53.6, LMPTP block 51.2 | DNMT1 confirm inactive | Beacon interf inactive | STEP conf inactive
COc1cccc(CNC(=O)Cn2cccc2)c1	none
COc1ccc(NC(=S)N2CCN(c3ncccn3)CC2)c(OC)c1	STEP inh 85 | STEP conf inactive
CSc1ccc(C=NNc2ccc(S(=O)(=O)Nc3ccccc3C(=O)O)cc2[N+](=O)[O-])cc1	DNMT1 block 86.3, STEP inh 44.5, SUMO1 PPI mod 95.9, LMPTP block 91.3 | Beacon interf DR inactive | DNMT1 confirm 54.6 | Beacon interf inactive | STEP conf 59.3
CCN(C(=O)COC(=O)c1ccc(=O)n(Cc2ccccc2)n1)C1CCCCC1	none
COc1ccc(CCN(C)S(=O)(=O)c2cn(C)c(=O)n(C)c2=O)cc1OC	none
COC(=O)c1sc(S(=O)(=O)N2CCN(c3ccccc3F)CC2)c(C(=O)OC)c1C	none
CCCCNS(=O)(=O)c1cc(-c2nn(C)c(=O)c3ccccc23)ccc1C	STEP inh 58 | STEP conf inactive
NS(=O)(=O)c1ccc(NC(=S)NCCc2ccccc2)cc1	STEP inh 52 | STEP conf 38
COC(=O)c1sc(NC(=O)/C=C/c2ccccc2Cl)nc1C	DNMT1 block 61.9, STEP inh 56.6 | DNMT1 confirm inactive | Beacon interf inactive | STEP conf inactive
Cn1c(N)c(C(=O)COC(=O)/C=C/c2ccccc2F)c(=O)n(C)c1=O	none
Cc1nn(C(C)C(=O)NC2C(=O)N3C(C(=O)O)=C(CSc4nnnn4C)CSC23)cc1Cl (stereo unspecified)	none
COc1ccc(-c2csc(N3CCC(C(N)=O)(N4CCCCC4)CC3)n2)cc1	STEP inh 71.1 | STEP conf inactive
CC1(C)CC[C@]2(C(=O)O)CC[C@]3(C)C(=CC[C@@H]4[C@@]5(C)CC[C@H](O)C(C)(C)[C@@H]5CC[C@]43C)[C@@H]2C1	none (no result: STEP inh)
CCOc1ccc(OCC)c(NC(=O)CCSCCc2ccccn2)c1	DNMT1 block 88.8, STEP inh 96.9 | DNMT1 confirm inactive | Beacon interf inactive | STEP conf inactive
Cc1ccc(C(=O)O/N=C(\N)Cc2cccs2)c(Cl)c1	none
CC(C)OCCCNC(=S)Nc1ccc(S(N)(=O)=O)cc1	STEP inh 83 | STEP conf 36
O=C(Nc1ccccc1)C1CCCN1C(=O)Nc1ccccc1[N+](=O)[O-] (stereo unspecified)	none
O=C(N/N=C/c1ccncc1)c1cccc(S(=O)(=O)Nc2ccc(Cl)cc2)c1	STEP inh 74, SUMO1 PPI mod 79 | STEP conf 95
Cc1nn2c(CN(C(=O)CN3CCOCC3)c3ccccc3)nnc2c2ccccc12	none
CCOC(=O)CC(NS(=O)(=O)c1ccc2[nH]cc(C(=O)O)c(=O)c2c1)c1ccc(OCC)c(OC)c1 (stereo unspecified)	DNMT1 block 72.7, STEP inh 73.6 | DNMT1 confirm inactive | Beacon interf inactive | STEP conf 25.4
O=C(Cc1nnc(NC(=O)Nc2ccc(Cl)cc2)s1)NCc1ccccc1	none | DNMT1 confirm inactive | Beacon interf inactive
Cc1cccc(NC(=O)Nc2nnc([C@H]3C[C@H](O)[C@@H](CO)O3)s2)c1	none (no result: Scp1 inh)
C[C@@H]1CN([C@@H](C)CO)C(=O)CCCn2nncc2CO[C@H]1CN(C)C	none (no result: Scp1 inh)
COc1cc(NC(=S)N2CCN(C)CC2)c(OC)cc1Cl	STEP inh 42 | STEP conf 28
COc1ccnc(CSC(N)=Nc2ccccc2OC)c1	STEP inh 35 | STEP conf inactive
